Active and inactive are the calls of the source. The rule behind the calls is not given here.
Test system: not listed separately
Assay: Chemical stability in aqueous buffer at pH 1 after 3 hrs
Format: physicochemical
Settings: read-out: Stability
In short: (§1)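 10 mM acetonitrile stock added to 0.1 M HCl (pH 1) or 50 mM phosphate buffer pH 7.4 preheated to 37 °C; final compound 250 μM. Held at 37 ± 0.5 °C, aliquots taken at intervals and analysed by RP-HPLC. Value is % compound remaining unchanged at 3 h.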
In the case of `O=C(CC(CO[N+](=O)[O-])O[N+](=O)[O-])Oc1ccccc1C(=O)O` (stereo not given), the remaining at 3 h is reported as > 85%.
For `O=C(CCCCC(CO[N+](=O)[O-])O[N+](=O)[O-])Oc1ccccc1C(=O)O` (stereo not given), the remaining at 3 h was > 85%.
With `O=C(CCO[N+](=O)[O-])Oc1ccccc1C(=O)O` the remaining at 3 h was > 90%.
With `O=C(CCC(CO[N+](=O)[O-])O[N+](=O)[O-])Oc1ccccc1C(=O)O` (stereo not given) the remaining at 3 h was > 85%.
For `CC(=O)Oc1ccccc1C(=O)O` [ASPIRIN], the remaining at 3 h was > 90%.
For `O=C(CCCCCCO[N+](=O)[O-])Oc1ccccc1C(=O)O`, the remaining at 3 h was > 97%.
For `O=C(CCCCCO[N+](=O)[O-])Oc1ccccc1C(=O)O`, the remaining at 3 h was > 97%.
For `O=C(CCCC(CO[N+](=O)[O-])O[N+](=O)[O-])Oc1ccccc1C(=O)O` (stereo not given), the remaining at 3 h was > 85%.
`O=C(O)c1ccccc1O` [SALICYLIC ACID] showed a remaining at 3 h of 85%.
For `CC(C)(CO[N+](=O)[O-])C(=O)Oc1ccccc1C(=O)O`, the remaining at 3 h was > 97%.
In the case of `CC(C)(CCC(CO[N+](=O)[O-])O[N+](=O)[O-])C(=O)Oc1ccccc1C(=O)O` (stereo not given), the remaining at 3 h is reported as > 97%.
With `O=C(CCCO[N+](=O)[O-])Oc1ccccc1C(=O)O` the remaining at 3 h was > 97%.
In the case of `O=C(CCCCO[N+](=O)[O-])Oc1ccccc1C(=O)O`, the remaining at 3 h is reported as > 97%.

Test system: not listed separately
Assay: Chemical stability in aqueous buffer at pH 7.4 after 3 hrs
Format: physicochemical
Settings: read-out: Stability
In short: as §1
Work on `O=C(CC(CO[N+](=O)[O-])O[N+](=O)[O-])Oc1ccccc1C(=O)O` (stereo not given) yielded a remaining at 3 h of 20%.
For `O=C(CCCCC(CO[N+](=O)[O-])O[N+](=O)[O-])Oc1ccccc1C(=O)O` (stereo not given), the remaining at 3 h was > 95%.
Compound `O=C(CCO[N+](=O)[O-])Oc1ccccc1C(=O)O` has a remaining at 3 h of 55%.
In the case of `O=C(CCC(CO[N+](=O)[O-])O[N+](=O)[O-])Oc1ccccc1C(=O)O` (stereo not given), the remaining at 3 h is reported as > 95%.
For `CC(=O)Oc1ccccc1C(=O)O` [ASPIRIN], the remaining at 3 h was > 90%.
In the case of `O=C(CCCCCCO[N+](=O)[O-])Oc1ccccc1C(=O)O`, the remaining at 3 h is reported as > 95%.
In the case of `O=C(CCCCCO[N+](=O)[O-])Oc1ccccc1C(=O)O`, the remaining at 3 h is reported as > 95%.
For `O=C(CCCC(CO[N+](=O)[O-])O[N+](=O)[O-])Oc1ccccc1C(=O)O` (stereo not given), the remaining at 3 h was > 95%.
In the case of `O=C(O)c1ccccc1O` [SALICYLIC ACID], the remaining at 3 h is reported as > 90%.
With `CC(C)(CO[N+](=O)[O-])C(=O)Oc1ccccc1C(=O)O` the remaining at 3 h was > 95%.
In the case of `CC(C)(CCC(CO[N+](=O)[O-])O[N+](=O)[O-])C(=O)Oc1ccccc1C(=O)O` (stereo not given), the remaining at 3 h is reported as > 95%.
With `O=C(CCCO[N+](=O)[O-])Oc1ccccc1C(=O)O` the remaining at 3 h was > 95%.
In the case of `O=C(CCCCO[N+](=O)[O-])Oc1ccccc1C(=O)O`, the remaining at 3 h is reported as > 95%.

Test system: not listed separately
Assay: Stability in human serum assessed as half life
Format: ADME, cell-free
Settings: not given
In short: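 Compound from 10 mM acetonitrile stock added to human serum at 37 °C (final 250 μM), incubated at 37 ± 0.5 °C. Aliquots deproteinised with acetonitrile containing 0.1% TFA, sonicated, vortexed, centrifuged 10 min at 2150 g, filtered, then RP-HPLC for parent compound and salicylic acid. First-order hydrolysis; t1/2 in h ± SD.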
Work on `O=C(CC(CO[N+](=O)[O-])O[N+](=O)[O-])Oc1ccccc1C(=O)O` (stereo not given) yielded a half-life of 0.28 h.
Work on `O=C(CCCCC(CO[N+](=O)[O-])O[N+](=O)[O-])Oc1ccccc1C(=O)O` (stereo not given) yielded a half-life of 6.25 h.
For `O=C(CCO[N+](=O)[O-])Oc1ccccc1C(=O)O`, the half-life was 0.26 h.
With `O=C(CCC(CO[N+](=O)[O-])O[N+](=O)[O-])Oc1ccccc1C(=O)O` (stereo not given) the half-life was 4.09 h.
Compound `CC(=O)Oc1ccccc1C(=O)O` [ASPIRIN] has a half-life of 1.06 h.
Compound `O=C(CCCCCCO[N+](=O)[O-])Oc1ccccc1C(=O)O` has a half-life of 1.19 h.
Compound `O=C(CCCCCO[N+](=O)[O-])Oc1ccccc1C(=O)O` has a half-life of 2.03 h.
Compound `O=C(CCCC(CO[N+](=O)[O-])O[N+](=O)[O-])Oc1ccccc1C(=O)O` (stereo not given) has a half-life of 4.87 h.
With `CC(C)(CO[N+](=O)[O-])C(=O)Oc1ccccc1C(=O)O` the half-life was 9.03 h.
With `CC(C)(CCC(CO[N+](=O)[O-])O[N+](=O)[O-])C(=O)Oc1ccccc1C(=O)O` (stereo not given) the half-life was 15.2 h.
Work on `O=C(CCCO[N+](=O)[O-])Oc1ccccc1C(=O)O` yielded a half-life of 0.47 h.
`O=C(CCCCO[N+](=O)[O-])Oc1ccccc1C(=O)O` showed a half-life of 0.76 h.

Test system: Plasma
Assay: Inhibition of collagen-induced platelet aggregation in human plasma in presence of 1H-[1,2,4]oxadiazolo[4,3-a]quinoxalin-1-one
Format: functional, cell-free
Settings: not given
In short: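 Human PRP prepared by centrifuging citrated blood at 200 g for 20 min. Compounds (vehicle 0.5% DMSO) preincubated 10 min before collagen at 0.8-1.5 μg/mL (submaximal). Light-transmission aggregometry, stirring 1000 rpm, 37 °C, 10 min. sGC inhibitor ODQ at 50 μM. Inhibition relative to control; IC50 by non-linear regression, otherwise % inhibition at 300 μM; ≥5 experiments.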
In the case of `O=C(CCCCC(CO[N+](=O)[O-])O[N+](=O)[O-])Oc1ccccc1C(=O)O` (stereo not given), the Activity is reported as “inactive”.
For `O=C(CCCCCCO[N+](=O)[O-])Oc1ccccc1C(=O)O`, the Activity was “inactive”.
In the case of `CC(C)(CCC(CO[N+](=O)[O-])O[N+](=O)[O-])C(=O)Oc1ccccc1C(=O)O` (stereo not given), the Activity is reported as “inactive”.

Test system: Rattus norvegicus
Assay: Antiinflammatory activity against carrageenan-induced paw edema in Wistar rat at 120 mg/kg, intragastrically after 3 hrs
Format: functional
Settings: route intragastric
In short: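 Conscious rats, edema raised by intraplantar 0.1 ml of 1% carrageenan (in 1% CMC) into right hindpaw. […] Paw volume by water plethysmometer before and 3 h after carrageenan. Inhibition expressed relative to vehicle edema taken as 100. Groups of 6-8 animals; mean ± SEM.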
`CC(=O)Oc1ccccc1C(=O)O` [ASPIRIN] showed an Activity of 47%.

Test system: Rattus norvegicus
Assay: Toxicity in Wistar rat assessed as lesion index at 120 mg/kg, intragastrically after 3 hrs
Format: organism-based
Parameters: dose 120 mg/kg, route intragastric
Settings: in vivo, po
In short: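 Male Wistar rats, 180-200 g, fasted 24 h with water available. […] Killed after 3 h; stomachs opened along the lesser curvature and glandular mucosa examined under stereomicroscope. Each haemorrhagic lesion rated by greatest length (<1 mm = 1; 1-2 mm = 2; >2 mm = length), then summed as lesion index; mean ± SEM.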
For `CC(=O)Oc1ccccc1C(=O)O` [ASPIRIN], the Activity was 53.5%.

Test system: not listed separately
Assay: Dissociation constant, pKa of the compound
Format: physicochemical
Settings: not given
`O=C(CC(CO[N+](=O)[O-])O[N+](=O)[O-])Oc1ccccc1C(=O)O` (stereo not given) gave a pKa of 3.69.
With `O=C(CCCCC(CO[N+](=O)[O-])O[N+](=O)[O-])Oc1ccccc1C(=O)O` (stereo not given) the pKa was 3.69.
With `O=C(CCO[N+](=O)[O-])Oc1ccccc1C(=O)O` the pKa was 3.69.
For `O=C(CCC(CO[N+](=O)[O-])O[N+](=O)[O-])Oc1ccccc1C(=O)O` (stereo not given), the pKa was 3.69.
In the case of `O=C(CCCCCCO[N+](=O)[O-])Oc1ccccc1C(=O)O`, the pKa is reported as 3.69.
`O=C(CCCCCO[N+](=O)[O-])Oc1ccccc1C(=O)O` showed a pKa of 3.69.
Work on `O=C(CCCC(CO[N+](=O)[O-])O[N+](=O)[O-])Oc1ccccc1C(=O)O` (stereo not given) yielded a pKa of 3.69.
`CC(C)(CO[N+](=O)[O-])C(=O)Oc1ccccc1C(=O)O` gave a pKa of 3.69.
Compound `CC(C)(CCC(CO[N+](=O)[O-])O[N+](=O)[O-])C(=O)Oc1ccccc1C(=O)O` (stereo not given) has a pKa of 3.69.
Compound `O=C(CCCO[N+](=O)[O-])Oc1ccccc1C(=O)O` has a pKa of 3.69.
Work on `O=C(CCCCO[N+](=O)[O-])Oc1ccccc1C(=O)O` yielded a pKa of 3.69.

Test system: not listed separately
Assay: Lipophilicity, log P of the compound
Format: physicochemical
Settings: octanol/water
For `O=C(CC(CO[N+](=O)[O-])O[N+](=O)[O-])Oc1ccccc1C(=O)O` (stereo not given), the logP was 1.6.
`O=C(CCCCC(CO[N+](=O)[O-])O[N+](=O)[O-])Oc1ccccc1C(=O)O` (stereo not given) showed a logP of 1.6.
`O=C(CCO[N+](=O)[O-])Oc1ccccc1C(=O)O` gave a logP of 1.6.
For `O=C(CCC(CO[N+](=O)[O-])O[N+](=O)[O-])Oc1ccccc1C(=O)O` (stereo not given), the logP was 1.6.
Work on `CC(=O)Oc1ccccc1C(=O)O` [ASPIRIN] yielded a logP of 1.14.
`O=C(CCCCCCO[N+](=O)[O-])Oc1ccccc1C(=O)O` showed a logP of 1.6.
In the case of `O=C(CCCCCO[N+](=O)[O-])Oc1ccccc1C(=O)O`, the logP is reported as 1.6.
Work on `O=C(CCCC(CO[N+](=O)[O-])O[N+](=O)[O-])Oc1ccccc1C(=O)O` (stereo not given) yielded a logP of 1.6.
Work on `CC(C)(CO[N+](=O)[O-])C(=O)Oc1ccccc1C(=O)O` yielded a logP of 1.6.
Compound `CC(C)(CCC(CO[N+](=O)[O-])O[N+](=O)[O-])C(=O)Oc1ccccc1C(=O)O` (stereo not given) has a logP of 1.6.
Compound `O=C(CCCO[N+](=O)[O-])Oc1ccccc1C(=O)O` has a logP of 1.6.
Compound `O=C(CCCCO[N+](=O)[O-])Oc1ccccc1C(=O)O` has a logP of 1.6.

Test system: Plasma
Assay: Inhibition of collagen-induced platelet aggregation in human plasma at 300 uM relative to control
Settings: not given
With `O=C(CCC(CO[N+](=O)[O-])O[N+](=O)[O-])Oc1ccccc1C(=O)O` (stereo not given) the inhibition at 300 µM was 15%.
Work on `O=C(CCCCCO[N+](=O)[O-])Oc1ccccc1C(=O)O` yielded an inhibition at 300 µM of 27%.
Work on `O=C(CCCC(CO[N+](=O)[O-])O[N+](=O)[O-])Oc1ccccc1C(=O)O` (stereo not given) yielded an inhibition at 300 µM of 6.7%.
`CC(C)(CO[N+](=O)[O-])C(=O)Oc1ccccc1C(=O)O` gave an inhibition at 300 µM of 26%.

Test system: Aorta
Assay: Vasodilation activity in Wistar rat aorta assessed as relaxation of phenylephrine-induced smooth muscle contraction
Settings: not given
Work on `O=C(CC(CO[N+](=O)[O-])O[N+](=O)[O-])Oc1ccccc1C(=O)O` (stereo not given) yielded an EC50 of 9.2 µM.
In the case of `O=C(CCCCC(CO[N+](=O)[O-])O[N+](=O)[O-])Oc1ccccc1C(=O)O` (stereo not given), the EC50 is reported as 3.1 µM.
`O=C(CCO[N+](=O)[O-])Oc1ccccc1C(=O)O` gave an EC50 of 37 µM.
`O=C(CCC(CO[N+](=O)[O-])O[N+](=O)[O-])Oc1ccccc1C(=O)O` (stereo not given) showed an EC50 of 8.2 µM.
Work on `O=C(CCCCCCO[N+](=O)[O-])Oc1ccccc1C(=O)O` yielded an EC50 of 8.1 µM.
`O=C(CCCCCO[N+](=O)[O-])Oc1ccccc1C(=O)O` gave an EC50 of 14 µM.
With `O=C(CCCC(CO[N+](=O)[O-])O[N+](=O)[O-])Oc1ccccc1C(=O)O` (stereo not given) the EC50 was 5.8 µM.
`CC(C)(CO[N+](=O)[O-])C(=O)Oc1ccccc1C(=O)O` showed an EC50 of 6.2 µM.
For `CC(C)(CCC(CO[N+](=O)[O-])O[N+](=O)[O-])C(=O)Oc1ccccc1C(=O)O` (stereo not given), the EC50 was 5.3 µM.
With `O=C(CCCO[N+](=O)[O-])Oc1ccccc1C(=O)O` the EC50 was 23 µM.
In the case of `O=C(CCCCO[N+](=O)[O-])Oc1ccccc1C(=O)O`, the EC50 is reported as 21 µM.

Test system: Plasma
Assay: Inhibition of collagen-induced platelet aggregation in human plasma in presence of 1H-[1,2,4]oxadiazolo[4,3-a]quinoxalin-1-one
Settings: not given
Work on `O=C(CC(CO[N+](=O)[O-])O[N+](=O)[O-])Oc1ccccc1C(=O)O` (stereo not given) yielded an IC50 of 119 µM.
With `O=C(CCO[N+](=O)[O-])Oc1ccccc1C(=O)O` the IC50 was 186 µM.
`O=C(CCCO[N+](=O)[O-])Oc1ccccc1C(=O)O` showed an IC50 of 24 µM.
In the case of `O=C(CCCCO[N+](=O)[O-])Oc1ccccc1C(=O)O`, the IC50 is reported as 91 µM.
